The text below walks through data of the RNAGym collection of RNA variant scans (doi:10.1126/science.aae0568).

To fix the notation:
B1: tRNA (parent)
chain: GUUCCGUUGGCGUAAUGGUAACGCGUCUCCCUCCUAAGGAGAAGACUGCGGGUUCGAGUCCCGUACGGAACG

This sample holds only a part of the variants without activity.

The variants in this series derive from B1. Description: yeast fitness relative to wild type (ratio to wild type); higher = fitter; tRNA-Arg(CCU), competitive growth, 37 C, YPD. The essentials: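 The tRNA-Arg(CCU) gene variants were made by chemical synthesis with a 3% per-site mutation rate at 69 sites and inserted at the native genomic locus of Saccharomyces cerevisiae. After pooling, the strains were competed in YPD at 37°C for 24 hours in six parallel replicates. Gene amplicons from the start population and each end population were read by 100-nucleotide paired-end sequencing, and Darwinian fitness relative to wild type was taken from genotype frequency changes. Genotypes needed ≥ 100 starting reads, and estimates < 0.5 were set to 0.5.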
As to GUUCUGUUGGCGUAAUGGUAACGCGUCUCCUUCCUAAGGAGAAGACUGCGGGUUCGAGUCGCGUACGGAACG [C5U C31U C61G], the yeast fitness came to 0.549.

For GUUCCGUUGGCGUAAUGGUAACGCGUCUCCCUCCUAAGGAGAAGACUGCGGGUUCGAGUUCCGUACGGCACG [C60U A69C], the yeast fitness is 0.713.

For GUUCCGUUGGCGUAAUCGUAAGGCGUCUCCCUCCUAAGGAGAAGACUGCGGAUUCGAGUCCCGUACGGAACG [G17C C22G G52A], the yeast fitness was at most 0.5.

Take GUUCCGUUCGCGUAAUGGUAACGCGUUUCCCUCGUAAGGAGAAGACUGCGGGUUCGAGUACCGUACGGAACG [G9C C27U C34G C60A]: the yeast fitness is at most 0.5.

Regarding GUUCCGUUCGCGUAAUGGUAACGCGUCUCCCUCCUAAGGAGAAGACGGAGGGUUCGAGUCCCGUACGGUACG [G9C U47G C49A A69U], the yeast fitness was at most 0.5.

Take GUUCCGUUGGCGUAGUGGUAACGCGUCUCCCUCCUAAGGAGCAGACUGCGCGUUCGAGUCCCGUACCGAACG [A15G A42C G51C G67C]: the yeast fitness was at most 0.5.

For the variant GGUCCGUUGGCGAAAUGGUAACGCGUCUCCCUCCUAAGGAGAAGACUGCGGGUUCGAGUCCCGUACGGAACG [U2G U13A], the yeast fitness stood at 0.822.

Take GUUCCGUUGGCGUAAGGGUAAAGCGUCUCCCUCCUAAGGAGAAGACUGCGGGUUCGAGUCCAGUACGGAACG [U16G C22A C62A]: the yeast fitness is at most 0.5.

For GUUCCGUUGGCGUAAGGGUAACGCGUCUCCCUCCUAAGGAGAAGACUGCGGGUUCGAGUCCCGUAUGGCACG [U16G C66U A69C], the yeast fitness is 0.728.

As for GUUACGUUGGCGUAAUGGGAACGCGUCUCGCUCCUAAGGAGAAGACUGCGGGUUCGAGUCCCGUACGGAACG [C4A U19G C30G], the yeast fitness is at most 0.5.

With GUUCCGUUGGCGUAAUCGUAACGCGUCUUCCUCCUACGGAGAAGACUGCGGGUUCGAGUCCCGUCCGGAACG [G17C C29U A37C A65C], the yeast fitness came out at 0.555.

On to GUUCCGUUGGCCUAAUGGUAACGCGUCUCCCUCCUAAGGAGAAGACUGCGGGUUCGAGUCCCGUACGGAUCG [G12C A70U], for which the yeast fitness is 0.707.

For the variant GUUCCGUUGGCGUAAUGGUAUCGCGUCUCCCUCCUAAGGAGAAGACUGGGGGUUCGAGUCCCGUACGGAACG [A21U C49G], the yeast fitness was found to be 0.618.

For the variant GUUCCGUUGGCGUAAUGGUAACGCGUCUCGCUCCUAAGGCGGAGACUGCGGGUUCGAGUCCCGUACGGAACG [C30G A40C A42G], the yeast fitness is at most 0.5.

For the variant GUUCCGUUGCCGUAAUGGUAACGCGUCUCCCCACUAAGGAGAAGACUGCGGGUUCGAGUCCCGUACGGAACG [G10C U32C C33A], the yeast fitness is at most 0.5.

In the case of GUUCCGUCGGCGUAAUGGUAACGCGUCUCCCUCCUAAGGACAAGACUGCGGGUUCGAGUCCCGUACGGAACG [U8C G41C], the yeast fitness worked out at 0.88.

With GUUCCGUUGGCGUUAUGGUAACACGUCUCCUUCCUAAGGAGAUGACUGCGGGUUCGAGUCCCGUACGGAACG [A14U G23A C31U A43U], the yeast fitness was at most 0.5.

GUUCCGUUGGCGUAAUGGUAACGCGUCUCCCUCCUAAGGAGAAGGCUGCGGGUUCGAAUCCCGUACGGAACG [A45G G58A]: the yeast fitness came out at 1.04.

In the case of GUUCCGUUGGCGUAAUGGUAACGGGUCUCCCUCGUAAGGAGAUGACUGCGGGUUCGAGUCCCGUACGGAACG [C24G C34G A43U], the yeast fitness was at most 0.5.

As to GUUCCGUUGGCGUAAUGGUAACGUGUCUCCCUUGUAAGGUGAAGACUGCGGGUUCGAGUCCCGUACAGAACG [C24U C33U C34G A40U G67A], the yeast fitness amounted to 0.541.

As for GUUCCGUUGGCGUAAUGGUAACGCGUCUCCCUCCUAAGGAGAAGACUGCGGGUUCGAGUCCCGUACCUAACG [G67C G68U], the yeast fitness came to 0.676.

GUUCCGUUGGCGUAAUGGUAACGCGUCUCCCUCCUAAGGAGAAGACUGCGAGUUCGAGUUUCGUGCGGCACG [G51A C60U C61U A65G A69C]: the yeast fitness was 0.594.

As for GUUCCGUUGGCGUAAUGGUAACGCGUAUCCUUCCUAAGGAGAAGACUGCGGGUUCGAGUCCCGUACGGAACG [C27A C31U], the yeast fitness turned out to be 0.941.

Consider GUUCCGUUGGCGUAAUGGUAACGCGUCUCCCUCCUAAGGAGAAGACUGCGGGUUCGAGGCCCGUACGGAACG [U59G], for which the yeast fitness was 1.01.

For the variant GUUACGUUGGCGUAAUGGUAACGCGUCUUCCUACUCAGGAGCAGGCUGCGGGUUCGAGUCCCGUACGGAACG [C4A C29U C33A A36C A42C A45G], the yeast fitness is at most 0.5.

For GUUCCGUUGAAGUAAUGGUAACGCGUCUACCUCCUAAGGAGAAGACUGCGGGUUCGAGUCCCGUACGGAACG [G10A C11A C29A], the yeast fitness turned out to be 0.627.

For GUUCCGUUGGCGAACUGGUAACGCGUCUCCCUGCUAAGGAGAAGACUGUGGGUUCGAGUCCCGUACGGCACG [U13A A15C C33G C49U A69C], the yeast fitness was at most 0.5.

Regarding GUUCCGUUGGCGUAUUGGUAACGCGUCUCCCUGCUAAGGAGAAGACUGAGGGUUCGAGUGCCGUACGGAACG [A15U C33G C49A C60G], the yeast fitness is at most 0.5.

GUUCGGUUGGCGUAAUGGUAACGCGUCACCCUCGUAAGGAGAAGAAUGCGGGUUCGAGUCCCGUACGGAACG [C5G U28A C34G C46A]: the yeast fitness was at most 0.5.

As to GUUCCGUUGGCAUAAUGGUAACGCGUCUCCCUCCUAAGGAGAAGACUGUGGGUUCGAGUCCCGUCCGGAACG [G12A C49U A65C], the yeast fitness worked out at 0.676.

GUUCCGUUGGCGUAAUGGUAACGUGUCUCUCUCCUAAGGAGAAGACUGCGGGUUCGCGUCCCGUACGGAACG [C24U C30U A57C]: the yeast fitness was at most 0.5.

Take GUUCCGUUGGCGUAAAGAUAACGCGUCUCCUUCCUAAGGAGAAGACUGCGGGUUCGAGUCCCGUGCGGAACG [U16A G18A C31U A65G]: the yeast fitness was determined as 0.548.

For the variant GUUCCGUUGGCGUAAUGGUUAUGCGUCUCCCUCCUAAGGAGAAGACUGCGGGUUCGAGUCCCGUACGGAACG [A20U C22U], the yeast fitness was determined as 0.716.

With GUUCCGUUGGCGUACUGGUAACGCGUCUCCCUUCUUAGGAGAAGACUGCGGGUUCGAGUCCCGUAUGGAACG [A15C C33U A36U C66U], the yeast fitness is at most 0.5.

GUUCCGUUGGCGUAAUGGUAACGCGUCUCGCUCCUAAGGAGAAGAGUGCGGGUUCGUGUCCCGUAUGGAUCG [C30G C46G A57U C66U A70U]: the yeast fitness is at most 0.5.

As to GUUCCGUUGGCGUAAUGGUAACGCGUCUCCCUCCUUAGGAGAACUCUGCGGGUUCGAGUCCUGUACGAAACG [A36U G44C A45U C62U G68A], the yeast fitness was found to be 0.789.

As to GUUCCGUUGGCGUAAUGGUAACGCGUCUCCCUCCUAAGAAGAAGCCUGCGGGUUCGAGUCCCGUACGGCACG [G39A A45C A69C], the yeast fitness was found to be 0.804.

For the variant GUUCGGUUGGCGUAAUGGUAACGGGUCUCCCUCCUAAGGUGAAGACUGCGGGUUCGAGUCCCGUACGGAACG [C5G C24G A40U], the yeast fitness came out at 0.57.
